{
  "source": "paper PMC5421726",
  "about": "(Clinical and Translational Science, 2017)",
  "key": {"HbA1c [1]": {"tested_on": "HbA1c", "assay": "PK/PD model relating tPDE4i to HbA1c in db/db mice", "type": "in vivo", "how_it_was_run": "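Once-daily dosing of db/db mice for 28 days: test compound at 1, 3 or 10 mg/kg/day, reference PDE4 inhibitor at 0.3, 1 or 3 mg/kg/day, its N-oxide metabolite at 3 mg/kg/day, vehicle 4% methocel. HbA1c read on days -1, 14 and 28. Emax model links HbA1c rise over time to individual tPDE4i. Fit by nonlinear mixed-effects modelling with FOCE-interaction; checked by visual predictive check (200 simulations).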"}, "PDE4": {"tested_on": "PDE4", "assay": "Total PDE4 inhibition", "type": "in vivo", "settings": "db/db mice, geometric mean; for Complete tPDE4i: roflumilast + roflumilast N-oxide"}, "[2]": {"assay": "Unbound fraction in mouse plasma in vitro", "type": "in vitro ADME"}, "diabetic mouse model": {"tested_on": "diabetic mouse model", "settings": "cited from earlier work"}, "HbA1c [3]": {"tested_on": "HbA1c", "settings": "clinical setting; cited from earlier work"}, "[4]": {"assay": "Population pharmacokinetic analysis in db/db mice", "type": "in vivo", "settings": "after roflumilast-N-oxide dosing"}, "[5]": {"settings": "roflumilast N-oxide 3 mg/kg/day"}},
  "data": [
    {"smiles": "O=C(Nc1c(Cl)c[n+]([O-])cc1Cl)c1ccc(OC(F)F)c(OCC2CC2)c1", "note": "[roflumilast(‐N‐oxide)]", "values": [
      {"measurement": "PDE50 (tPDE4i leading to half-maximum effect on HbA1c)", "setting": "HbA1c [1]; final PK/PD model estimate, 28 days", "result": 27.1}
    ]},
    {"smiles": "O=C(Nc1c(Cl)cncc1Cl)c1ccc(OC(F)F)c(OCC2CC2)c1", "note": "[roflumilast]", "values": [
      {"measurement": "tPDE4irof", "setting": "PDE4; roflumilast 0.3 mg/kg/day", "result": 0.744},
      {"measurement": "tPDE4irofNO", "setting": "PDE4; roflumilast 0.3 mg/kg/day", "result": 0.731},
      {"measurement": "Complete tPDE4i", "setting": "PDE4; roflumilast 0.3 mg/kg/day", "result": 1.49},
      {"measurement": "tPDE4irof", "setting": "PDE4; roflumilast 1 mg/kg/day", "result": 2.23},
      {"measurement": "tPDE4irofNO", "setting": "PDE4; roflumilast 1 mg/kg/day", "result": 2.31},
      {"measurement": "tPDE4irof", "setting": "PDE4; roflumilast 3 mg/kg/day", "result": 6.56},
      {"measurement": "tPDE4irofNO", "setting": "PDE4; roflumilast 3 mg/kg/day", "result": 7.18},
      {"measurement": "Complete tPDE4i", "setting": "PDE4; roflumilast 3 mg/kg/day", "result": 13.8},
      {"measurement": "Dose required to reach half-maximum effect on HbA1c", "setting": "HbA1c [1]; calculated from PDE50", "result": 5.9, "unit": "mg/kg"},
      {"measurement": "fraction unbound", "setting": "[2]", "result": 0.037},
      {"measurement": "Antidiabetic efficacy", "setting": "diabetic mouse model", "result": "significant antidiabetic efficacy"},
      {"measurement": "HbA1c levels", "setting": "HbA1c [3]", "result": "significantly reduced"}
    ]},
    {"smiles": "O=C(Nc1c(Cl)c[n+]([O-])cc1Cl)c1ccc(OC(F)F)c(OCC2CC2)c1", "note": "[roflumilast‐N‐oxide]", "values": [
      {"measurement": "Exposure of roflumilast relative to roflumilast-N-oxide", "setting": "[4]", "result": "2.6 % of roflumilast‐N‐oxide"},
      {"measurement": "Apparent roflumilast clearance", "setting": "[4]; two-compartment model", "result": 41.8, "unit": "L/h"},
      {"measurement": "Apparent roflumilast-N-oxide clearance", "setting": "[4]; two-compartment model", "result": 1.09, "unit": "L/h"},
      {"measurement": "tPDE4irof", "setting": "PDE4; [5]", "result": 0.375},
      {"measurement": "tPDE4irofNO", "setting": "PDE4; [5]", "result": 22.1},
      {"measurement": "Complete tPDE4i", "setting": "PDE4; [5]", "result": 22.5}
    ]}
  ]
}
